Assay results as given in PMC2597202 (Structure (London, England : 1993), 2008).
Entries after “also recorded” stand apart in the source; their conditions may differ.

What was measured:
[1] = test system: viruses with the S375W mutant envelope glycoproteins; assay: Enhancement of infection of Cf2Th-CCR5 cells, S375W virus; assay type: cell-based, HIV-1
[2] = test system: recombinant HIV-1 with the wild-type HIV-1YU2 envelope glycoproteins; assay: Enhancement of infection of CD4-negative Cf2Th-CCR5 cells, w.t. YU2 virus; assay type: cell-based
[3] = test system: D368A mutant viruses; assay: Enhancement of infection of Cf2Th-CCR5 cells, D368A virus; assay type: cell-based, HIV-1; details: CD4−CCR5+ target cells; D368A envelope glycoproteins
[4] = test system: viruses with an alanine residue substituted for Glu 429; assay: Enhancement of infection of Cf2Th-CCR5 cells, Glu 429 to alanine virus; assay type: cell-based, HIV-1; details: Glu 429 replaced with alanine
[5] = test system: viruses with Glu 429 replaced with a lysine residue; assay: Enhancement of infection of Cf2Th-CCR5 cells, Glu 429 to lysine virus; assay type: cell-based, HIV-1; details: Glu 429 replaced with lysine
[6] = test system: viruses with the w.t. YU2 envelope glycoproteins; assay: Inhibition of infection of Cf2Th-CD4/CCR5 cells, w.t. YU2 virus; assay type: cell-based, HIV-1; details: for IC50: read-out: 50% inhibitory concentration (IC50), Cf2Th-CD4/CCR5 cells, w.t. YU2 envelope glycoproteins
Method in brief: (§1)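 Cf2Th-CD4/CCR5 cells were seeded at 6×10^3/well 24 h ahead. Luciferase viruses bearing YU2 Env (w.t. or S375A) or control A-MLV Env were premixed with test compound (1 to 100 μM) for 30 min at 37°C, then added to the cells for 48 h at 37°C. Luciferase was read after freeze-thaw lysis. Infection was expressed relative to no compound. IC50 is the mean ± SD of five independent experiments, each run in triplicate.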

[7] = test system: viruses containing a chimeric HIV-1 envelope glycoprotein (HX(YU2 V3)); assay: Enhancement of infection of Cf2Th-CCR5 cells, HX; assay type: cell-based
[8] = test system: viruses with the KB9 envelope glycoproteins; assay: Entry into CD4-negative Cf2Th-CXCR4 cells, KB9 virus; assay type: cell-based, HIV-1; details: data not shown
[9] = molecular target: HXBc2 gp120 (Human immunodeficiency virus type 1 group M subtype B, UniProt P04578); assay: Direct binding of 3H-labeled NBD-556, HXBc2 gp120; parameters: species or system HIV-1
[10] = test system: Viruses with the S375A envelope glycoproteins; assay: Inhibition of infection of Cf2Th-CD4/CCR5 cells, S375A virus; assay type: cell-based, HIV-1
Method in brief: as §1

[11] = molecular target: gp120 core-17b complex; assay: BIAcore analysis; assay type: binding, HIV-1; details: data not shown
[12] = molecular target: gp120 core bound to the 17b antibody; assay: Thermodynamic cycle by isothermal titration calorimetry, gp120 core bound to 17b; assay type: binding, HIV-1
[13] = test system: viruses with the S375A change; assay: Enhancement of infection of Cf2Th-CCR5 cells, S375A virus; assay type: cell-based, HIV-1; details: S375A envelope glycoproteins, compared with w.t.
[14] = test system: envelope glycoproteins of the laboratory-adapted CXCR4-using (X4) HIV-1 isolate, HXBc2; assay: Entry into CD4-negative Cf2Th-CXCR4 cells, HXBc2 virus; assay type: cell-based; details: data not shown
[15] = test system: YU2, HXBc2 and HX(YU2 V3) gp120 glycoproteins; assay: Direct binding of 3H-labeled BMS-806 to gp120 variants; parameters: species or system HIV-1; details: all three gp120 glycoproteins

CC1(C)CC(NC(=O)C(=O)Nc2ccc(Br)cc2)CC(C)(C)N1 [NBD-557]
enhancement of infection (in words) [1]: did not activate the entry
enhancement of HIV-1 entry/infection of CCR5+ cells (in words) [2]: comparably to NBD-556
enhancement of infectivity (in words) [3]: not enhanced
virus-enhancing activity (in words) [4]: significantly diminished
activation of infection (in words) [5]: eliminated the activation of infection

CC1(C)CC(NC(=O)C(=O)Nc2ccc(Cl)cc2)CC(C)(C)N1 [NBD-556]
IC50 [6]: 100 µM
enhancement of infection (in words) [7]: dramatically enhanced infection
enhancement of infection (in words) [1]: not enhanced
enhancement of HIV-1 entry/infection of CCR5+ cells (in words) [2]: significant enhancement
enhancement of entry (in words) [8]: did not enhance
direct binding of 3H-labeled NBD-556 (in words) [9]: only moderately
IC50 [10]: 10 to 20 µM
enhancement of infectivity (in words) [3]: enhanced
virus-enhancing activity (in words) [4]: less disruptive
Kd [11]: 6.6 µM
Kd ([12]; gp120 core bound to the 17b antibody, isothermal titration calorimetry): 1.5 µM
increase in affinity for the gp120 core bound to the 17b antibody ([12]; versus gp120 core alone): approximately 25 fold
activation of infection (in words) [5]: eliminated the activation of infection
enhancement of infection (in words) [13]: greater enhancement
enhancement of entry (in words) [14]: not functionally enhanced

CC1(C)CC(NC(=O)C(=O)Nc2ccc(Cl)c(F)c2)CC(C)(C)N1 [JRC-II-191]
IC50 [6]: 54 µM
inhibition of HIV-1YU2 infection of cells expressing CD4 and CCR5 (in words) ([6]; specificity versus A-MLV envelope glycoproteins): specifically inhibited
enhancement of infection (in words) [1]: did not activate the entry
enhancement of HIV-1 entry/infection of CCR5+ cells (in words) [2]: most potent stimulation of HIV-1 infection; also recorded: activated HIV-1 infection
IC50 [10]: 10 to 20 µM
enhancement of infectivity (in words) [3]: enhanced
virus-enhancing activity (in words) [4]: significantly diminished
activation of infection (in words) [5]: eliminated the activation of infection

COc1ccnc2[nH]cc(C(=O)C(=O)N3CCN(C(=O)c4ccccc4)C[C@H]3C)c12 [BMS-806]
direct binding of 3H-labeled BMS-806 (in words) [15]: similarly
